# Laboratory results taken from article PMC9044438 (Cell reports, 2022).
# Tested on: HCT116 cells
# Assay: RNA-seq of nuclear RNA from HCT116 cells electroporated with peptide
# Assay type: cell-based, human
# Conditions: 10 μM Nutlin-3a, 3 h, versus DMSO
# Procedure, shortened: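 HCT116 cells were trypsinized and electroporated with 0 or 10 μM peptide into antibiotic-free McCoy's 5A (serum-free in the second run). They then went to medium with 0.1% DMSO or 10 μM Nutlin-3a, plus 200 nM peptide in peptide wells, for 3 h at 37°C. Nuclei were isolated in 0.5% NP-40 lysis buffer, and nuclear RNA was TRIzol-extracted with extra phenol/chloroform cleanup.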
smiles,measurement,value
COc1ccc(C2=N[C@@H](c3ccc(Cl)cc3)[C@@H](c3ccc(Cl)cc3)N2C(=O)N2CCNC(=O)C2)c(OC(C)C)c1 [Nutlin-3a],expression of p53 target genes,induced expression of p53 target genes
